# Test results reported in ChEMBL document CHEMBL2034859, “Simple, fast and efficient synthesis of β-keto esters from the esters of heteroaryl compounds, its antimicrobial study and cytotoxicity towards various cancer cell lines” (Bioorg Med Chem Lett, 2012).
# Legend:
# [1] = tested on: NCI-H460; assay: Cytotoxicity against human NCI-H460 cells at 0.03 uM after 48 hrs by WST-1 assay; assay type: functional
# In short: (§1)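 Cells from ATCC, grown in DMEM with 10% heat-inactivated FBS at 37 °C in humidified 5% CO2. Log-phase cells seeded at 5 × 10^3 cells/well and left to recover overnight, then exposed to varying compound concentrations for 48 h. Controls received medium with 0.2% DMSO vehicle. CCK-8 ([…]) reagent added at 5 µL/well for 2 h, then absorbance read.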
# [2] = tested on: Calu-1; assay: Cytotoxicity against human Calu1 cells at 30 uM after 48 hrs by WST-1 assay; assay type: functional
# In short: (§2)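 Cells from ATCC were grown in DMEM with 10% heat-inactivated FBS at 37 °C in 5% CO2. Log-phase cells were seeded at 5 × 10^3 per well and left to recover overnight. They were then exposed to a range of compound concentrations for 48 h, with 0.2% DMSO as the vehicle control. CCK-8 (WST) reagent was added for 2 h and absorbance was measured.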
# [3] = tested on: PANC-1; assay: Cytotoxicity against human PANC1 cells at 0.01 uM after 48 hrs by WST-1 assay; assay type: functional; in short: as §1
# [4] = tested on: PANC-1; assay: Cytotoxicity against human PANC1 cells at 30 uM after 48 hrs by WST-1 assay; assay type: functional; in short: as §1
# [5] = tested on: ACHN; assay: Cytotoxicity against human ACHN cells at 0.3 uM after 48 hrs by WST-1 assay; assay type: functional; in short: as §2
# [6] = tested on: PANC-1; assay: Cytotoxicity against human PANC1 cells at 0.03 uM after 48 hrs by WST-1 assay; assay type: functional; in short: as §1
# [7] = tested on: MCF-10A; assay: Cytotoxicity against human MCF10A cells at 0.1 uM after 48 hrs by WST1 assay; assay type: cell-based
# [8] = tested on: HCT-116; assay: Cytotoxicity against human HCT116 cells at 0.03 uM after 48 hrs by WST-1 assay; assay type: functional; in short: as §2
# [9] = tested on: ACHN; assay: Cytotoxicity against human ACHN cells at 0.03 uM after 48 hrs by WST-1 assay; assay type: functional; in short: as §2
# [10] = tested on: MCF-10A; assay: Cytotoxicity against human MCF10A cells at 1 uM after 48 hrs by WST1 assay; assay type: cell-based
# [11] = tested on: HCT-116; assay: Cytotoxicity against human HCT116 cells at 0.1 uM after 48 hrs by WST-1 assay; assay type: functional; in short: as §2
# [12] = tested on: Calu-1; assay: Cytotoxicity against human Calu1 cells after 48 hrs by WST-1 assay; assay type: functional, cell-based; conditions: Calu-1, 48 h; in short: as §2
# [13] = tested on: ACHN; assay: Cytotoxicity against human ACHN cells after 48 hrs by WST-1 assay; assay type: functional, cell-based; in short: as §2
# [14] = tested on: ACHN; assay: Cytotoxicity against human ACHN cells at 30 uM after 48 hrs by WST-1 assay; assay type: functional; in short: as §2
# [15] = tested on: PANC-1; assay: Cytotoxicity against human PANC1 cells after 48 hrs by WST-1 assay; assay type: functional, cell-based; conditions: PANC-1, 48 h; in short: as §1
# [16] = tested on: Calu-1; assay: Cytotoxicity against human Calu1 cells at 0.3 uM after 48 hrs by WST-1 assay; assay type: functional; in short: as §2
# [17] = tested on: ACHN; assay: Cytotoxicity against human ACHN cells at 0.1 uM after 48 hrs by WST-1 assay; assay type: functional; in short: as §2
# [18] = tested on: MCF-10A; assay: Cytotoxicity against human MCF10A cells at 0.03 uM after 48 hrs by WST1 assay; assay type: cell-based
# [19] = tested on: NCI-H460; assay: Cytotoxicity against human NCI-H460 cells at 0.3 uM after 48 hrs by WST-1 assay; assay type: functional; in short: as §1
# [20] = tested on: PANC-1; assay: Cytotoxicity against human PANC1 cells at 10 uM after 48 hrs by WST-1 assay; assay type: functional; in short: as §1
# [21] = tested on: PANC-1; assay: Cytotoxicity against human PANC1 cells at 0.1 uM after 48 hrs by WST-1 assay; assay type: functional; in short: as §1
# [22] = tested on: HCT-116; assay: Cytotoxicity against human HCT116 cells after 48 hrs by WST-1 assay; assay type: functional, cell-based; conditions: HCT-116, 48 h; in short: as §2
# [23] = tested on: ACHN; assay: Cytotoxicity against human ACHN cells at 10 uM after 48 hrs by WST-1 assay; assay type: functional; in short: as §2
# [24] = tested on: MCF-10A; assay: Cytotoxicity against human MCF10A cells at 0.01 uM after 48 hrs by WST1 assay; assay type: cell-based
# [25] = tested on: NCI-H460; assay: Cytotoxicity against human NCI-H460 cells at 30 uM after 48 hrs by WST-1 assay; assay type: functional; in short: as §1
# [26] = tested on: NCI-H460; assay: Cytotoxicity against human NCI-H460 cells at 0.1 uM after 48 hrs by WST-1 assay; assay type: functional; in short: as §1
# [27] = tested on: NCI-H460; assay: Cytotoxicity against human NCI-H460 cells at 3 uM after 48 hrs by WST-1 assay; assay type: functional; in short: as §1
# [28] = tested on: Calu-1; assay: Cytotoxicity against human Calu1 cells at 0.1 uM after 48 hrs by WST-1 assay; assay type: functional; in short: as §2
# [29] = tested on: HCT-116; assay: Cytotoxicity against human HCT116 cells at 30 uM after 48 hrs by WST-1 assay; assay type: functional; in short: as §2
# [30] = tested on: Calu-1; assay: Cytotoxicity against human Calu1 cells at 1 uM after 48 hrs by WST-1 assay; assay type: functional; in short: as §2
# [31] = tested on: MCF-10A; assay: Cytotoxicity against human MCF10A cells at 0.3 uM after 48 hrs by WST1 assay; assay type: cell-based
# [32] = tested on: PANC-1; assay: Cytotoxicity against human PANC1 cells at 0.3 uM after 48 hrs by WST-1 assay; assay type: functional; in short: as §1
# [33] = tested on: Calu-1; assay: Cytotoxicity against human Calu1 cells at 10 uM after 48 hrs by WST-1 assay; assay type: functional; in short: as §2
# [34] = tested on: NCI-H460; assay: Cytotoxicity against human NCI-H460 cells at 0.01 uM after 48 hrs by WST-1 assay; assay type: functional; in short: as §1
# [35] = tested on: NCI-H460; assay: Cytotoxicity against human NCI-H460 cells at 1 uM after 48 hrs by WST-1 assay; assay type: functional; in short: as §1
# [36] = tested on: HCT-116; assay: Cytotoxicity against human HCT116 cells at 3 uM after 48 hrs by WST-1 assay; assay type: functional; in short: as §2
# [37] = tested on: NCI-H460; assay: Cytotoxicity against human NCI-H460 cells at 10 uM after 48 hrs by WST-1 assay; assay type: functional; in short: as §1
# [38] = tested on: MCF-10A; assay: Cytotoxicity against human MCF10A cells at 3 uM after 48 hrs by WST1 assay; assay type: cell-based
# [39] = tested on: ACHN; assay: Cytotoxicity against human ACHN cells at 3 uM after 48 hrs by WST-1 assay; assay type: functional; in short: as §2
# [40] = tested on: MCF-10A; assay: Cytotoxicity against human MCF10A cells after 48 hrs by WST1 assay; assay type: cell-based
# [41] = tested on: HCT-116; assay: Cytotoxicity against human HCT116 cells at 1 uM after 48 hrs by WST-1 assay; assay type: functional; in short: as §2
# [42] = tested on: NCI-H460; assay: Cytotoxicity against human NCI-H460 cells after 48 hrs by WST-1 assay; assay type: functional, cell-based; conditions: NCI-H460, 48 h; in short: as §1
# [43] = tested on: MCF-10A; assay: Cytotoxicity against human MCF10A cells at 30 uM after 48 hrs by WST1 assay; assay type: cell-based
# [44] = tested on: Calu-1; assay: Cytotoxicity against human Calu1 cells at 0.03 uM after 48 hrs by WST-1 assay; assay type: functional; in short: as §2
# [45] = tested on: PANC-1; assay: Cytotoxicity against human PANC1 cells at 3 uM after 48 hrs by WST-1 assay; assay type: functional; in short: as §1
# [46] = tested on: Calu-1; assay: Cytotoxicity against human Calu1 cells at 3 uM after 48 hrs by WST-1 assay; assay type: functional; in short: as §2
# [47] = tested on: PANC-1; assay: Cytotoxicity against human PANC1 cells at 1 uM after 48 hrs by WST-1 assay; assay type: functional; in short: as §1
# [48] = tested on: HCT-116; assay: Cytotoxicity against human HCT116 cells at 0.3 uM after 48 hrs by WST-1 assay; assay type: functional; in short: as §2
# [49] = tested on: Calu-1; assay: Cytotoxicity against human Calu1 cells at 0.01 uM after 48 hrs by WST-1 assay; assay type: functional; in short: as §2
# [50] = tested on: MCF-10A; assay: Cytotoxicity against human MCF10A cells at 10 uM after 48 hrs by WST1 assay; assay type: cell-based
# [51] = tested on: ACHN; assay: Cytotoxicity against human ACHN cells at 0.01 uM after 48 hrs by WST-1 assay; assay type: functional; in short: as §2
# [52] = tested on: ACHN; assay: Cytotoxicity against human ACHN cells at 1 uM after 48 hrs by WST-1 assay; assay type: functional; in short: as §2
# [53] = tested on: HCT-116; assay: Cytotoxicity against human HCT116 cells at 0.01 uM after 48 hrs by WST-1 assay; assay type: functional; in short: as §2
# [54] = tested on: HCT-116; assay: Cytotoxicity against human HCT116 cells at 10 uM after 48 hrs by WST-1 assay; assay type: functional; in short: as §2
# [55] = tested on: ACHN; assay: Cytotoxicity against human ACHN cells at 1000 nM after 48 hrs by WST-1 assay; assay type: functional; in short: as §2
# [56] = tested on: Calu-1; assay: Cytotoxicity against human Calu1 cells at 1000 nM after 48 hrs by WST-1 assay; assay type: functional; in short: as §2
# [57] = tested on: HCT-116; assay: Cytotoxicity against human HCT116 cells at 1000 nM after 48 hrs by WST-1 assay; assay type: functional; in short: as §2
# [58] = tested on: PANC-1; assay: Cytotoxicity against human PANC1 cells at 1000 nM after 48 hrs by WST-1 assay; assay type: functional; in short: as §1
# [59] = tested on: NCI-H460; assay: Cytotoxicity against human NCI-H460 cells at 1000 nM after 48 hrs by WST-1 assay; assay type: functional; in short: as §1
smiles,measurement,setting,value
CCOC(=O)C(C)C(=O)c1cnccn1 (centres undefined),Activity,[1],6.7%
same,Activity,[2],99.2%
same,Activity,[3],8.3%
same,Activity,[4],100%
same,Activity,[5],27.9%
same,Activity,[6],10%
same,Activity,[7],-9.5%
same,Activity,[8],18.8%
same,Activity,[9],-28.9%
same,Activity,[10],6.3%
same,Activity,[11],26.9%
same,IC50,[12],2.8 µM
same,IC50,[13],3 µM
same,Activity,[14],82.3%
same,IC50,[15],2.9 µM
same,Activity,[16],9.4%
same,Activity,[17],19%
same,Activity,[18],-14.1%
same,Activity,[19],38.6%
same,Activity,[20],92.1%
same,Activity,[21],13.6%
same,IC50,[22],1.3 µM
same,Activity,[23],67.4%
same,Activity,[24],-15.2%
same,Activity,[25],100%
same,Activity,[26],14.2%
same,Activity,[27],55%
same,Activity,[28],6.7%
same,Activity,[29],100%
same,Activity,[30],22.8%
same,Activity,[31],-6.8%
same,Activity,[32],15.9%
same,Activity,[33],85.3%
same,Activity,[34],3.6%
same,Activity,[35],44.6%
same,Activity,[36],92.2%
same,Activity,[37],87%
same,Activity,[38],24%
same,Activity,[39],51.6%
same,IC50,[40],21.2 µM
same,Activity,[41],44.8%
same,IC50,[42],3 µM
same,Activity,[43],82.8%
same,Activity,[44],2.9%
same,Activity,[45],67.8%
same,Activity,[46],60.8%
same,Activity,[47],29.2%
same,Activity,[48],32.3%
same,Activity,[49],1.5%
same,Activity,[50],39.1%
same,Activity,[51],-23.4%
same,Activity,[52],46.2%
same,Activity,[53],9.4%
same,Activity,[54],90%
CN1CC[C@H](c2c(O)cc(O)c3c(=O)cc(-c4ccccc4Cl)oc23)[C@H](O)C1 [ALVOCIDIB],Activity,[55],71%
same,Activity,[56],88%
same,Activity,[57],78%
same,Activity,[58],74%
same,Activity,[59],71%
Nc1ccn([C@@H]2O[C@H](CO)[C@@H](O)C2(F)F)c(=O)n1 [GEMCITABINE],Activity,[55],73%
same,Activity,[56],71%
same,Activity,[57],74%
same,Activity,[58],79%
same,Activity,[59],73%
